Experiments:
[1] = biological target: CNGA3 ΔN (2-156) channels (Homo sapiens, UniProt Q16281); test: Inside-out patch clamp, CNGA3 ΔN; format: biochemical
[2] = biological target: CNGA3 ΔN (51-107), 613X channels (Homo sapiens, UniProt Q16281, DEL51-107); test: Inside-out patch clamp, CNGA3 ΔN; format: biochemical
[3] = test system: tandem A3//N7R-A,613X heterodimer channels; test: Inside-out patch clamp, A3 WT//A3 N7R-A,613X tandem dimers; format: biochemical, human; conditions: from K1/2 and h before and after PIP3
[4] = biological target: GST fusion of CNGA3 N-terminal region (A3N, amino acids 1–164) (Homo sapiens, UniProt Q16281); test: In vitro PIP3-agarose bead pull-down, A3N; format: binding; conditions: PIP3-agarose beads, anti-GST immunoblot
Outline: (§1)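 Recombinant GST fusions of channel fragments expressed in E. coli and purified; soluble fraction kept after 20,000 g, 4°C, 30 min. Protein (2 µg/ml) rocked with PIP3- or control agarose beads, 2 h, 4°C, in 10 mM Hepes pH 7.4, 50 mM NaCl, 2 mM EDTA, 0.25% Triton X-100, 0.25% NP-40. Five washes, elution in sample buffer, reducing SDS gel, anti-GST (1:2,000, overnight) immunoblot, chemiluminescence; […].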

[5] = test system: PA-LP+RR-QQ CNGA3 channels; test: Inside-out patch clamp, coexpression of A3 PA-LP with A3 RR-QQ; format: biochemical, human; conditions: 1 µM PIP3
[6] = biological target: GST fusion of CNGA3 C-terminal region (A3C, amino acids 612–694) (Homo sapiens, UniProt Q16281); test: In vitro PIP3-agarose bead pull-down, A3C; format: binding; conditions: PIP3-agarose beads, anti-GST immunoblot; not quantitative
Outline: as §1

[7] = biological target: T1, A3-N7R-A,RR-QQ+B3 channels (Homo sapiens, UniProt Q16281+Q9NQW8, R101A/R103A/R643Q/R646Q/R72A/R75A/R81A/R82A/R86A); test: Inside-out patch clamp, A3-N7R-A,RR-QQ+B3; format: biochemical
T1 sequence (Q16281 1-694 R72A/R75A/R81A/R82A/R86A/R101A/R103A/R643Q/R646Q): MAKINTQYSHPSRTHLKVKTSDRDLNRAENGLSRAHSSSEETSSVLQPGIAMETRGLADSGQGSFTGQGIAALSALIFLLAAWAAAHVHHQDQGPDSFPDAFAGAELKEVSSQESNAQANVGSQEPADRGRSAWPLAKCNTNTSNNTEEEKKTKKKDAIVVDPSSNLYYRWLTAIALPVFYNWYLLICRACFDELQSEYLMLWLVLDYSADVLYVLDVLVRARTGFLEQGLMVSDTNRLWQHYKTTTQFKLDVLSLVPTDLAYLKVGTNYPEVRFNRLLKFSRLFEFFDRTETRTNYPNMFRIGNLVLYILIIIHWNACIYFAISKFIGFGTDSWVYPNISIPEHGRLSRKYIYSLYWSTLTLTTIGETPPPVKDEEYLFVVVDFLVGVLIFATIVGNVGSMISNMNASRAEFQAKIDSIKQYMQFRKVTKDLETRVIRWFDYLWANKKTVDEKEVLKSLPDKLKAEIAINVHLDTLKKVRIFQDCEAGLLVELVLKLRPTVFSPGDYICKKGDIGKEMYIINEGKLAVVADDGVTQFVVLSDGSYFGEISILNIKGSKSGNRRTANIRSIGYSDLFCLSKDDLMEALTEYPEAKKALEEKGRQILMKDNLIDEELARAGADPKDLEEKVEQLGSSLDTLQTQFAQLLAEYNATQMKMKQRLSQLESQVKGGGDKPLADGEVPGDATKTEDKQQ
T1 sequence (Q9NQW8 1-809): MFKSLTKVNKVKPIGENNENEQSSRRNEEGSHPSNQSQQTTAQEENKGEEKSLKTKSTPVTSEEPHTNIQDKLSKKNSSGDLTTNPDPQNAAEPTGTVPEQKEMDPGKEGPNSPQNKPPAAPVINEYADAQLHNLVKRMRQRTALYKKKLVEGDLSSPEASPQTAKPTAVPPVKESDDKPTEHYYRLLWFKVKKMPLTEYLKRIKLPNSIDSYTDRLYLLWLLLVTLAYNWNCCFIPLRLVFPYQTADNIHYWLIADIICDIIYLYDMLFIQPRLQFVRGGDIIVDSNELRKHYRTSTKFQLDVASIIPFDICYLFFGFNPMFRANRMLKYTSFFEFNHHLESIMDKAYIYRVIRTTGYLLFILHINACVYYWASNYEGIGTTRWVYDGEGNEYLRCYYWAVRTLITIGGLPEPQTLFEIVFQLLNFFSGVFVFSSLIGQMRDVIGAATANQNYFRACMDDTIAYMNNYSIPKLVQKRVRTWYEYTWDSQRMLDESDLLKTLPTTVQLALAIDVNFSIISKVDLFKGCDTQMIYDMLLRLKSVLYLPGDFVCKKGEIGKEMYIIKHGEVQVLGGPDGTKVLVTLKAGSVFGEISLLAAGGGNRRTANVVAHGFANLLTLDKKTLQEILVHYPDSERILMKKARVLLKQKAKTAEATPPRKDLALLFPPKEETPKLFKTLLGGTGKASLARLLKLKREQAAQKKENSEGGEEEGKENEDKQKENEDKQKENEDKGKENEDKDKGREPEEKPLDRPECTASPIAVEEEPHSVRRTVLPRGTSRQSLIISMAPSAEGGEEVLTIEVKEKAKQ
Outline: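 Subunit cRNAs (~20 ng, B in excess over A) injected into stage IV Xenopus oocytes; inside-out patches 2–7 d later, 20–22°C, symmetric 130 mM NaCl, 0.2 mM EDTA, 3 mM Hepes pH 7.2. Heteromer formation checked by 25 µM l-cis-diltiazem with 1 mM cGMP. diC8 phosphoinositides applied intracellularly in phosphatase-inhibitor cocktail. cGMP dose–response at +80 mV, leak-subtracted, Hill fit before/after for K1/2; mean ± SEM.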

[8] = read-out: K1/2 cGMP, +80 mV, no PIPn

Nc1nc2c(ncn2[C@@H]2O[C@@H]3COP(=O)(O)O[C@H]3[C@H]2O)c(=O)[nH]1 [cGMP, cyclic guanosine monophosphate]
Hill coefficient ([1]; cGMP activation): 1.77 ± 0.07 (9) | EC50 [1, 8]: 9.16 ± 0.65 µM | Hill coefficient ([2]; cGMP activation): 1.90 ± 0.06 (4) | EC50 [2, 8]: 11.1 ± 2.28 µM

phosphatidylinositol (3,4,5)-trisphosphate [PIP3]
change in the energetics of channel opening produced by PIP3 (ΔΔG) [3]: 1.29 ± 0.08 kcal/mol | in vitro PIP3 binding [4]: able to directly bind PIP3 | Imax cAMP/cGMP (PIP3/control) [5]: 1.67 ± 0.06 | in vitro PIP3 binding [6]: binding was observed | regulation of apparent cGMP affinity ([7]; 10 µM PIP2 or 1 µM PIP3): insensitive to regulation | percent change in K1/2 cGMP caused by PIP3 ([7]; 10 µM PIP3): 2 ± 8%

Source: publication PMC3607822 (The Journal of General Physiology, 2013)
